The source of these data is article PMC8905034 (Acta Pharmacologica Sinica, 2022).

Test [1] addresses T1, BRD4(1) (Homo sapiens, UniProt O60885). The experiment in a line: Thermal shift assay. It counts as binding.
Test [2] deals with T1, BRD4(1). The test can be described thus: Alphascreen assay against BRD4. It counts as biochemical.
In test [3] the test system is MV4-11 cells. The experiment in a line: Apoptosis analysis by flow cytometry. It counts as cell-based, human. The note with it: MV4-11, 1 μM, 5 μM and 10 μM vs control. Put shortly: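 Harvested cells washed in cold PBS and resuspended at 10^6/mL in 1× Annexin binding buffer. Stained with Alexa Fluor 488 Annexin V plus propidium iodide (100 μg/mL working solution) for 15 min at room temperature in the dark, then analysed by flow cytometry. Groups compared by one-way ANOVA with Tukey's test.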
On the technique in general: Flow cytometry measures light scatter and fluorescence of single cells or particles in a stream.

Test [4] concerns c-Myc. The test can be described thus: Western blotting of c-Myc in MV4-11. The note with it: MV4-11, 48 h, Western blot. Type of test: cell-based, human. Put shortly: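 MV4-11 cells treated 48 h with several compound concentrations, then lysed 30 min on ice in RIPA with PMSF and cleared at 12,000 r/min, 4 °C. Protein quantified by BCA, run on 8% SDS-PAGE, blotted to PVDF and blocked in 5% milk/TBST. Probed with anti-c-Myc (1:1000, 4 °C overnight) and HRP anti-rabbit (1:50000, 1 h), then ECL. Densitometry relative to GAPDH; ANOVA/Tukey.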

For a further test, the system named is CDK6. The experiment in a line: qRT-PCR of CDK6 mRNA in MV4-11. It counts as cell-based, human. The note with it: MV4-11, 48 h, 1 μM, 5 μM and 10 μM vs control. An outline of the steps: (§1)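 Log-phase cells seeded at 5000 per well, grown 12 h, then given a range of test compound concentrations for 48 h, in triplicate wells. RNA extracted with TRIzol; reverse transcription with iScript (25 °C 5 min, 42 °C 30 min, 85 °C 5 min). EvaGreen qPCR used gene-specific primers. Expression by 2−ΔΔCt, normalised to GAPDH; one-way ANOVA with Tukey's test.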
In general terms: Quantitative PCR measures a nucleic acid by following its amplification.

The subject of test [5] is MV4-11 cells. The test can be described thus: Cell cycle analysis by flow cytometry. Type of test: cell-based, human. The note with it: MV4-11, 48 h. Put shortly: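 Cells seeded at 5 × 10^3 per well, grown 12 h, then exposed to graded test compound concentrations or DMSO for 48 h at 37 °C. Fixed overnight in 70% ethanol at 4 °C. RNase A (about 50 μg/mL final) at 37 °C for 30 min, then PI (about 65 μg/mL final) on ice in the dark for 30 min. Flow cytometry within 1 h; one-way ANOVA with Tukey's test.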

Test [6] relates to c-Myc. The experiment in a line: qRT-PCR of c-Myc mRNA in MV4-11. Type of test: cell-based, human. As to conditions: MV4-11, 48 h, 1 μM, 5 μM and 10 μM vs control. Put shortly: as §1

Turning to `CCc1noc2cc(OC)c(NS(=O)(=O)CC)cc12` [Compound 11a, N-(3-Ethyl-6-methoxybenzo[d]isoxazol-5-yl)ethanesulfonamide], the “binding activity to BRD4 (TSA), in words” value on BRD4(1) [1] is listed as “moderate binding activity”. On the same count and under the same terms, under `CCc1noc2cc(OC)c(NS(=O)(=O)c3ccccc3)cc12` [Compound 11d, N-(3-Ethyl-6-methoxybenzo[d]isoxazol-5-yl)benzenesulfonamide] stands “moderate activity”.

With `CCc1noc2cc(OC)c(NS(=O)(=O)c3ccccc3OC)cc12` [Compound 11h, N-(3-Ethyl-6-methoxybenzo[d]isoxazol-5-yl)-2-methoxybenzenesulfonamide], inhibition against BRD4(1) [2] was half-maximal at 0.094 µM (IC50). Turning to `CCc1noc2cc(OC)c(NS(=O)(=O)c3ccc(OC)cc3)cc12` [Compound 11r, N-(3-Ethyl-6-methoxybenzo[d]isoxazol-5-yl)-4-methoxybenzenesulfonamide], the “apoptosis rate, in words” value in the test with MV4-11 cells [3] is “significantly increased”. In addition, the “c-Myc expression at the protein level” value with c-Myc [4] was “remarkable dose-dependent decrease”. In addition, in the test with CDK6, the “mRNA expression of CDK6” value is “decreased significantly”. In the test with MV4-11 cells [5], the “cell cycle arrest, in words” value is reported as “induce cell cycle arrest in G0/G1 phase in a dose-dependent manner”. Also, in the test with c-Myc [6], the “mRNA expression of c-Myc” value was “decreased significantly”. For the compound `CCc1noc2cc(OC)c(NS(=O)(=O)c3cccs3)cc12` [Compound 11y, N-(3-Ethyl-6-methoxybenzo[d]isoxazol-5-yl)thiophene-2-sulfonamide], on BRD4(1) [1], the “binding activity to BRD4 (TSA), in words” value was “good binding activities”. On the same count and under the same terms, under `CCc1noc2cc(OC)c(NS(=O)(=O)c3cccnc3)cc12` [Compound 11z, N-(3-Ethyl-6-methoxybenzo[d]isoxazol-5-yl)pyridine-3-sulfonamide] stands “good binding activities”.
